In publication PMC8988011 (The Journal of Biological Chemistry, 2022):

Experiments:
LATS2 = molecular target: T1, LATS2 (Homo sapiens, UniProt Q9NRM7); assay: Kinase assay; format: biochemical
T1 sequence (Q9NRM7 553-1088 limits assumed): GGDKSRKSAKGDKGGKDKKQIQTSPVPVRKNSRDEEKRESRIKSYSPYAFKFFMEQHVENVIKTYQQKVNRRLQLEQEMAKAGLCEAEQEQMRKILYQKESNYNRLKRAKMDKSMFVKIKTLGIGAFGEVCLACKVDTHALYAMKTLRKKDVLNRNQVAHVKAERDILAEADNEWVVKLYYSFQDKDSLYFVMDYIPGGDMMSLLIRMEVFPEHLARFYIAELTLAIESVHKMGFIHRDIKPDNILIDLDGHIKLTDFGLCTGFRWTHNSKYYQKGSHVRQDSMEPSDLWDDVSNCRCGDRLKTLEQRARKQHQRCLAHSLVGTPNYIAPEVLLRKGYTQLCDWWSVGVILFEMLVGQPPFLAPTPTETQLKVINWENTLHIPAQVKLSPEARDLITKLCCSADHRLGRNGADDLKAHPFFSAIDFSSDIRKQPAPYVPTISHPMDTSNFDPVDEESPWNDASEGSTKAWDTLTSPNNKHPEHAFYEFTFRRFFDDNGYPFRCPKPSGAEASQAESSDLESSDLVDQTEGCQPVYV
Procedure, shortened: (§1)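 LATS1 and LATS2 activity was measured with a fluorescence kinase/ADP kit following the maker's protocol in 384-well format. IC50 came from dose-response inhibition curves at 400 μM ATP. Mode of inhibition was assessed from Lineweaver-Burk plots of reaction velocity at ATP 100 to 400 μM. Three independent experiments, means ± SD.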

LATS1 = molecular target: T2, LATS1 (Homo sapiens, UniProt O95835); assay: Kinase assay; format: biochemical
T2 sequence (O95835 589-1130 limits assumed): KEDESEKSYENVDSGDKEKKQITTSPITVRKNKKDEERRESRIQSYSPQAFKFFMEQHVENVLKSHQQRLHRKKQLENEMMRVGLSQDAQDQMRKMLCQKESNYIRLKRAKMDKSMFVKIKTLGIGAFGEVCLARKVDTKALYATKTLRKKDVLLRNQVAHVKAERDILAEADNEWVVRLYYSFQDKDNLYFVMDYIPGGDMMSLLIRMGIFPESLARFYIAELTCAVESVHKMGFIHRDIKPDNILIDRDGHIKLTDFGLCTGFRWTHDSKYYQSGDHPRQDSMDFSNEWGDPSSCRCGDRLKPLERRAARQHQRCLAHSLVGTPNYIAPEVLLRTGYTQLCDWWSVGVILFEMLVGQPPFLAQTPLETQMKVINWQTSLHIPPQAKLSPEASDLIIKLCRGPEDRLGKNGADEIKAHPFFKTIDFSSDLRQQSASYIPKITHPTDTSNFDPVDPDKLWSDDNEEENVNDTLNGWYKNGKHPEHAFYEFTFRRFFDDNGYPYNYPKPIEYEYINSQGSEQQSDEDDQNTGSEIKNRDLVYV
Procedure, shortened: as §1

SKOV3 cells [1] = assay: Growth in U-bottom low-attachment plates; format: cell-based, Human; settings: with GA-017, 4 days, Fig. 3J
SGK3 = molecular target: T3, SGK3 (Homo sapiens, UniProt Q96BR1); assay: Kinase panel assay; format: biochemical
T3 sequence (Q96BR1 1-496): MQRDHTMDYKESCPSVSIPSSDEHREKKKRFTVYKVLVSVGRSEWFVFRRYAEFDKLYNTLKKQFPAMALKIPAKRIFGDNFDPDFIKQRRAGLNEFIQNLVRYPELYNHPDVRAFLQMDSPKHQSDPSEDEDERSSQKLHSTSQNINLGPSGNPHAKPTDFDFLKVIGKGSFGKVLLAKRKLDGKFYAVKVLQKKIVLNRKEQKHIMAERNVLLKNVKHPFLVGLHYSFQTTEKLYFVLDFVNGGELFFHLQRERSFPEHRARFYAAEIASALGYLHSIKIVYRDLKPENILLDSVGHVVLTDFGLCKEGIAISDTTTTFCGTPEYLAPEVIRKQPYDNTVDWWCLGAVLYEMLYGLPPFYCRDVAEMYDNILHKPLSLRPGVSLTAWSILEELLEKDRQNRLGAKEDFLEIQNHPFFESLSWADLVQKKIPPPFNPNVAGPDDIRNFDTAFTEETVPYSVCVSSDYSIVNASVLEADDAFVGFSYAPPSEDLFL

MDCK cells = assay: Cyst culture in Matrigel; format: cell-based, canine; settings: 10 μM, 6 days
Procedure, shortened: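 MDCK cells at 1.1 × 10^4 cells/ml in medium with 0.2% Matrigel GFR were plated onto a pre-set Matrigel GFR layer (15 min, 37 °C). Medium holding 10-fold concentrated test compound or DMSO was added, and plates were incubated for 6 days at 37 °C. Cysts (>30 μm diameter) were counted and sized by automated imaging. Three independent experiments, means ± SD, Student's t test.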

PKACβ = PKACβ (Homo sapiens, UniProt P22694); assay: Kinase panel assay; format: biochemical
MSK1 = MSK1 (Homo sapiens, UniProt O75582); assay: Kinase panel assay; format: biochemical
MSK1, sequence (O75582 whole entry): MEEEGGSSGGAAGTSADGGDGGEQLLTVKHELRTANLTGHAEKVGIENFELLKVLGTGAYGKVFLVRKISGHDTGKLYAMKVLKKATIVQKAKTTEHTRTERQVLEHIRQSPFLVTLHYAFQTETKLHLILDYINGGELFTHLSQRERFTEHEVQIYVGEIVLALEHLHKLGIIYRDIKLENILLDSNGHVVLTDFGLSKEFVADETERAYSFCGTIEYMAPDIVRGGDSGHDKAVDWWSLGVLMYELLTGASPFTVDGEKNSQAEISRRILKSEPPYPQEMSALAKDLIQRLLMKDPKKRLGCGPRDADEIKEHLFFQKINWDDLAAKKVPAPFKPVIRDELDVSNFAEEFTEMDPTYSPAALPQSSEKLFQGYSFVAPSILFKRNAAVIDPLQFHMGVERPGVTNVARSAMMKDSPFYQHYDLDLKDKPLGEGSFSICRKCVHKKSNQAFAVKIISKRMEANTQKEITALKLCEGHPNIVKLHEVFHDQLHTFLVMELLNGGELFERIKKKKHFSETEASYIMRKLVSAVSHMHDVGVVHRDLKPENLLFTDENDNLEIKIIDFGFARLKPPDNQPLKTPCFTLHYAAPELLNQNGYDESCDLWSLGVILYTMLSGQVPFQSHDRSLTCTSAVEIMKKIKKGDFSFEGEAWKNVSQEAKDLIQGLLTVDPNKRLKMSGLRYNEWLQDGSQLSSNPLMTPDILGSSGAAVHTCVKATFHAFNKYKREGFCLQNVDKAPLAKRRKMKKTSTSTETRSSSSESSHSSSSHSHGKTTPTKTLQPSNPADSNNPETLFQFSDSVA

[2] = system: LATS1-deleted or LATS2-deleted SKOV3 cells; assay: Growth of LATS knockout cells in U-bottom low-attachment plates, ATP assay; format: cell-based, Human; settings: 10 μM, 4 days
SGK2 = molecular target: T4, SGK2 (Homo sapiens, UniProt Q9HBY8); assay: Kinase panel assay; format: biochemical
T4 sequence (Q9HBY8 1-367): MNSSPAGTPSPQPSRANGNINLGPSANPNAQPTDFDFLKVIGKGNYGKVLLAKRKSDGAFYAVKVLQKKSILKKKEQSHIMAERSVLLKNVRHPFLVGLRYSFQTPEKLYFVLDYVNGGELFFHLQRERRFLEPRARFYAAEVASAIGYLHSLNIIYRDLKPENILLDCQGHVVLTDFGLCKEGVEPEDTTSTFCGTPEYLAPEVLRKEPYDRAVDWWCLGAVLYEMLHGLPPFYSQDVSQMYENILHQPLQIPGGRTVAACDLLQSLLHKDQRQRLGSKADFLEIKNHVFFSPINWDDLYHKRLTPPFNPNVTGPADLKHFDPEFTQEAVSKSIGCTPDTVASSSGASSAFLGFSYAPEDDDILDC

SKOV3 cells [3] = assay: Growth in 2D monolayer culture, ATP assay; format: cell-based, Human; settings: 10 μM; Fig. 1D
Procedure, shortened: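 SKOV3 monolayers were grown in medium without gellan gum on cell-attachable 96-well flat-bottom plates at 700 cells/well, 37 °C, 5% CO2, humidified. Cultures received 10 μM test compound or DMSO vehicle. Cell number was followed over time by ATP assay, and each day's value was normalized to day 0.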

p70S6K = p70S6K (Homo sapiens, UniProt P23443); assay: Kinase panel assay; format: biochemical
p70S6K, sequence (P23443 whole entry): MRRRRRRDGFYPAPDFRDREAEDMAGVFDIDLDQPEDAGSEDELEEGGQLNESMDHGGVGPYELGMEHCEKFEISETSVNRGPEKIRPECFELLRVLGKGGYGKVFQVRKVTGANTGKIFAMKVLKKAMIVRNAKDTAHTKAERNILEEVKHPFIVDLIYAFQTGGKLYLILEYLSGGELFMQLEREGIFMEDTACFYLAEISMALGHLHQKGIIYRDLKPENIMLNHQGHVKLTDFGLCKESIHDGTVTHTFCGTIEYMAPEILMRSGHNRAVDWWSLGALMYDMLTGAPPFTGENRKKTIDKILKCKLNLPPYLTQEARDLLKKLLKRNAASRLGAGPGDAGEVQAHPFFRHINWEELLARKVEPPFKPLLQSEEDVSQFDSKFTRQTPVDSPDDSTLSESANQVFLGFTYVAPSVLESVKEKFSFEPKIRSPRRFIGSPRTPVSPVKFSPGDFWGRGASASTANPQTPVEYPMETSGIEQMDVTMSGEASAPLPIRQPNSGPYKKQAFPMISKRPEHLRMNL

A431 cells = assay: Hanging drop cell culture, ATP assay; format: cell-based, Human; settings: 10 μM, 2 days
Procedure, shortened: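 A431 cells at 50,000 cells/ml received 10 μM test compound or DMSO. They were then hung as 10 μl drops (15 per lid) over a PBS-filled dish and cultured 2 days at 37 °C. Pooled drops were assayed for cell number by ATP assay, as % of DMSO control. 11 independent experiments, means ± SD, Student's t test.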

[4] = system: mouse intestinal organoids; assay: Organoid culture in Matrigel; format: cell-based; settings: 10 μM, up to 9 days, vs vehicle
SKOV3 cells [5] = assay: Growth in gellan gum–containing medium; format: cell-based, Human; settings: 10 μM, maximally effective concentration
Procedure, shortened: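 SKOV3 cells were suspended in medium with 0.015% (w/v) gellan gum and seeded at 2000 cells/well in 96-well flat-bottom low-attachment plates, 37 °C, 5% CO2. A test compound concentration series or DMSO vehicle was applied for 4 days. Cell number was read by ATP assay and expressed as % of DMSO control.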

PKACα = PKACα (Homo sapiens, UniProt P17612); assay: Kinase panel assay; format: biochemical

Question: Which “inhibition of LATS2” value (LATS2; compared with GA-017, Fig. S7) does the source give for `CC/C(=N\NC(=O)C(C)Nc1ccccc1)c1ccc(O)c(C)c1O` (stereo not shown) [GA-002, (E)-N'-(1-(2,4-dihydroxy-3-methylphenyl)propylidene)-2-(phenylamino)propanehydrazide] here?
Answer: comparable inhibition

Question: What about the “inhibition of LATS1” value (LATS1; compared with GA-017, Fig. S7) of the same compound?
Answer: comparable inhibition

Question: How did the “effect on the growth-promoting effect of GA-017” value (SKOV3 cells [1]) turn out when Verteporfin was run?
Answer: abolished the growth-promoting effect of GA-017

Question: What does the source list for `CC/C(=N\NC(=O)NCc1cccc(O)c1)c1ccc(O)c(C)c1O` [GA-017, (E)-2-(1-(2,4-dihydroxy-3-methylphenyl)propylidene)-N-(3-hydroxybenzyl)hydrazine-1-carboxamide]?
Answer: IC50 (SGK3): < 40 nM; number of cysts versus vehicle control (DMSO) (MDCK cells): 1.5 fold; IC50 (PKACβ): < 40 nM; IC50 (MSK1): < 40 nM; growth-promoting effect on LATS1- or LATS2-deleted cells [2]: did not exhibit a growth-promoting effect; IC50 (SGK2): < 40 nM; cell growth under 2D conditions (SKOV3 cells [3]): did not affect cell growth; IC50 (p70S6K): < 40 nM; growth of spheroids formed in hanging drops (A431 cells): promoted the growth of spheroids; ex vivo formation of intestinal organoids [4]: significantly enhanced the ex vivo formation of intestinal organoids; IC50 (LATS2): 3.92 ± 0.42 nM; Ki (LATS2): 0.25 ± 0.03 nM; increase in the number of SKOV3 cells (SKOV3 cells [5]): over 2 fold; IC50 (PKACα): < 40 nM; IC50 (LATS1): 4.1 ± 0.79 nM; Ki (LATS1): 0.58 ± 0.11 nM
